Results collected from several papers.
Lines come from different studies, so protocols differ.
Target: Serine/threonine-protein kinase D2 (PRKD2, Homo sapiens, UniProt Q9BZL6)
Residues used in one study (Q9BZL6 1-878): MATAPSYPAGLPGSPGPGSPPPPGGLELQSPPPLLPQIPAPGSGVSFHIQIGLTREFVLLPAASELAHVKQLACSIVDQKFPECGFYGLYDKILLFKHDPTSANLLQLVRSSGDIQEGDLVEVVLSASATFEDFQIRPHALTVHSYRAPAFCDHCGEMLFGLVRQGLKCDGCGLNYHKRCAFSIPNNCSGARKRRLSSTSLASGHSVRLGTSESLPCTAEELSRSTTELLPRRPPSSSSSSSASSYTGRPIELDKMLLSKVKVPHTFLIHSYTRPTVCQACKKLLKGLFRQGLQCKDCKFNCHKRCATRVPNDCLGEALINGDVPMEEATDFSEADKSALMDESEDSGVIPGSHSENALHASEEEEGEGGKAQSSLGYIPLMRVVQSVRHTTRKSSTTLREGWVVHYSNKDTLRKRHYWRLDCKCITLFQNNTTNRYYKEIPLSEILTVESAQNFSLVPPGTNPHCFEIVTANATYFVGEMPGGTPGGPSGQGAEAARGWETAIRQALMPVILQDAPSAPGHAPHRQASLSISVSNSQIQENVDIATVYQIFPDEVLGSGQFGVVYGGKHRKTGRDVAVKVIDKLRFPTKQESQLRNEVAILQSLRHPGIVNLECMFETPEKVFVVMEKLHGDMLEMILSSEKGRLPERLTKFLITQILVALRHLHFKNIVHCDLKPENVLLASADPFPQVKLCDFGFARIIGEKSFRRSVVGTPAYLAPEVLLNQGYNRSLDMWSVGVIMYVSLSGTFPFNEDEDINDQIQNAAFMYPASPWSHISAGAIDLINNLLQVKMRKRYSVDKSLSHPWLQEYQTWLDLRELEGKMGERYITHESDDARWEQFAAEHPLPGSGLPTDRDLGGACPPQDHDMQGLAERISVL

COc1cc(Nc2ncc(F)c(Nc3ccc4c(n3)NC(=O)C(C)(C)O4)n2)cc(OC)c1OC — inhibition (binding; 10 µM): 0%
Nc1ncc(-c2nc(N3CCOCC3)nc(N3CCOCC3)n2)c(C(F)F)n1 — remaining binding (binding; competition with immobilised ligand; 10 µM): 99%
COc1ncccc1-c1cnn2ccc(N3CCN(C(=O)OC(C)C)CC3)nc12 — remaining binding (binding; competition with immobilised ligand; 1 µM): 100%
O=c1[nH]c2ccccc2n1C1CCN(Cc2ccc(-c3[nH]c4cc5ncnc5cc4nc3-c3ccccc3)cc2)CC1 — remaining signal (cell-free assay; 0.5 µM): 109%
Cc1nn(C)cc1-c1nc2c(N3CCN(Cc4ccc(Cl)cc4)CC3)c(Cl)cnc2[nH]1 — remaining binding (binding; competition with immobilised ligand; 1 µM): 100%
Cn1cc(-c2cc(F)cc(N3CCn4c(cc5c4CCCC5)C3=O)c2CO)cc(Nc2ccc(N3CCN(C4COC4)CC3)cn2)c1=O — inhibition (enzyme activity; inhibitor; 0.1 µM): 11%
CC(C)(C)c1cc(C=C(C#N)C#N)cc(Br)c1O — remaining activity (enzyme activity; inhibitor; 0.5 µM): 108%
Cn1cncc1[C@](O)(COc1ccc(C#N)cc1-c1ccc(OC(F)(F)F)cc1)c1ccc(C#N)cc1 — remaining binding (cell-free assay; competition with immobilised ligand; 1 µM): 84%
Cn1cc(-c2cccc(N3CCc4c(sc5c4CC(C)(C)C5)C3=O)c2CO)cc(Nc2ccncn2)c1=O — inhibition (enzyme activity; inhibitor; 1 µM): 0%
